Data reported in ChEMBL document CHEMBL1153954, “Promiscuous aggregate-based inhibitors promote enzyme unfolding” (J Med Chem, 2009).
Activity calls are given as the source filed them. The calls are words filed in the database; no cut-off is given here.

Legend:
AmpC (Escherichia coli) [1] = molecular target: AmpC (Escherichia coli) (UniProt Q83TT7); assay: Inhibition of Escherichia coli AmpC assessed as induction of protein unfolding measured by trypsin mediated degradation of compound-AmpC enzyme complex at 250 uM after 15 mins by gel electrophoresis
Procedure, shortened: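 AmpC β-lactamase (0.5 μM) in 50 mM KPi, pH 7.0, with or without aggregator at 250 μM (1% DMSO final). Trypsin (0.01 or 0.025 mg/mL) added after 5 min. Digestion ran at room temperature for 0 min to 4 h. Samples were boiled 2 min in DTT-containing loading buffer, run on SDS-PAGE, and the β-lactamase band was scored against compound-free enzyme.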

AmpC (Escherichia coli) [2] = molecular target: AmpC (Escherichia coli) (UniProt Q83TT7); assay: Inhibition of Escherichia coli AmpC assessed as induction of protein unfolding measured by trypsin mediated degradation of compound-AmpC enzyme complex at 100 uM after 4 hrs by gel electrophoresis
Procedure, shortened: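 AmpC (0.5 μM) was preincubated 5 min with or without 100 μM aggregator in 50 mM KPi, pH 7.0, 1% DMSO final. Trypsin (0.01 or 0.025 mg/mL) was then added, and digestion ran at room temperature for 0, 15, 30 min, 1 h or 4 h. Samples were boiled in DTT-containing loading buffer and the AmpC band was followed by SDS-PAGE.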

AmpC (Escherichia coli), sequence (Q83TT7 as listed by the source): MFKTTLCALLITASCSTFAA

Activity (AmpC (Escherichia coli) [1]) | Activity (AmpC (Escherichia coli) [2]) | SMILES
Active |  | O=S(=O)(O)c1cc(O)c(/N=N/c2ccc3ccccc3c2O)c2ccccc12
 | Active | CCCCCCNC(=O)Nc1ccc(S(=O)(=O)Nc2ccc(CCNC[C@H](O)COc3ccc(O)cc3)cc2)cc1
